Measured values as given in article PMC9643332 (Bioorganic Chemistry, 2022).
Entries after “also recorded” stand apart in the source; their conditions may differ.

Columns and labels:
SARS-CoV-2 3CL^pro [1] = molecular target: T1, SARS-CoV-2 3CL^pro (Severe acute respiratory syndrome coronavirus 2, UniProt P0DTD1); experiment: biochemical; format: biochemical; settings: for inhibition at 100 µM: read-out: inhibition against SARS-CoV-2 3CLpro
SARS-CoV-2 3CL^pro [2] = molecular target: T1, SARS-CoV-2 3CL^pro; experiment: Enzymatic inhibition assay in the presence of DTT or GSH; format: biochemical; settings: 10 μM compound
How it was run: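 The thiol-dependence FRET assay preincubated SARS-CoV-2 3CLpro with test compound in reaction buffer (0.1 M PBS, 1 mM EDTA, pH 7.4), with 4 mM DTT or 1 mM GSH, or without either.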

SARS-CoV-2 3CL^pro [3] = molecular target: T1, SARS-CoV-2 3CL^pro; format: biochemical
[4] = molecular target: Dipeptidyl peptidase IV (DPP-IV) (Homo sapiens, UniProt P27487); experiment: Human protease selectivity: DPP-IV inhibition in human plasma with GP-BAN probe; format: biochemical; settings: 0, 1, 10, 100 μM
Sequence of Dipeptidyl peptidase IV (DPP-IV) (P27487 39-766): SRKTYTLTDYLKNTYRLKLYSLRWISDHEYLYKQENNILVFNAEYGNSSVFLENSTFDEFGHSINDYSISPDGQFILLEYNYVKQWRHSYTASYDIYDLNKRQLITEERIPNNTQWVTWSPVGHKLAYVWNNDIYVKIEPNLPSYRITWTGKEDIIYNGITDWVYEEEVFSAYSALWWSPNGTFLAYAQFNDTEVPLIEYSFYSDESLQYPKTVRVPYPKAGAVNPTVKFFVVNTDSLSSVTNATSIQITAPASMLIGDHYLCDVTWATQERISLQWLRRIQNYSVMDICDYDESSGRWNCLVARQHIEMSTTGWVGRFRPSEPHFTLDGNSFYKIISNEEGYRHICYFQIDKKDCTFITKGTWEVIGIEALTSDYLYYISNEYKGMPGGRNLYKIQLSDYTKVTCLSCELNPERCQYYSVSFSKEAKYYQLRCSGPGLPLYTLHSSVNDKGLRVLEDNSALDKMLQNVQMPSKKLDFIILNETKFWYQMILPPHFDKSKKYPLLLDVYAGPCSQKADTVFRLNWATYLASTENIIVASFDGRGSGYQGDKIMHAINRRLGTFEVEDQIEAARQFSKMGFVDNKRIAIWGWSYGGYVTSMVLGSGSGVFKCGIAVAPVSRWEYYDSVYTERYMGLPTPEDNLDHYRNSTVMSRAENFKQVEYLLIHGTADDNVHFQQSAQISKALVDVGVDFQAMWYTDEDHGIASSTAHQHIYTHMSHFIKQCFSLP
How it was run: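 Human plasma served as the DPP-IV source and was incubated 1 h with test compound at 0, 1, 10 or 100 μM in 0.1 M PBS, pH 7.4, 1 mM EDTA. Adding the DPP-IV-selective fluorogenic probe at 100 µM started the reaction. Fluorescence (ex 430 nm, em 535 nm) was read immediately over 20 min.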

SARS-CoV-2 3CL^pro [5] = molecular target: T1, SARS-CoV-2 3CL^pro; experiment: Fluorescence quenching assay; format: binding; settings: 3 μM 3CLpro
HCoV-229E 3CL^pro = HCoV-229E 3CL^pro (Human coronavirus 229E, UniProt P0C6X1); experiment: biochemical
Sequence of HCoV-229E 3CL^pro (P0C6X1 2966-3267): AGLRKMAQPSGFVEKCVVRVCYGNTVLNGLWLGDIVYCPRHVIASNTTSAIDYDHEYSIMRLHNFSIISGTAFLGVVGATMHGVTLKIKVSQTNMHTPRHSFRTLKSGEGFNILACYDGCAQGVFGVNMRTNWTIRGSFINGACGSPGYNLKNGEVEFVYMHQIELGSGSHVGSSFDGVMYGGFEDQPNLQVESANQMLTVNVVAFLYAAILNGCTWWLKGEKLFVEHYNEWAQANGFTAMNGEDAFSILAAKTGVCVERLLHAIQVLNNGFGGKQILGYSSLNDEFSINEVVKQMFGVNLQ

SARS-CoV-2 = settings: Huh7-ACE2, HeLa-ACE2 and A549-ACE2 cells; in the micromolar range, similar to Remdesivir; cited from earlier work
SARS-CoV-2 3CL^pro [6] = molecular target: T1, SARS-CoV-2 3CL^pro; experiment: CD spectroscopy, secondary structure content by CDNN; settings: 20 μM 3CLpro
[7] = molecular target: T2, human chymotrypsin C (CTRC) (Homo sapiens, UniProt Q99895); experiment: Human protease selectivity: CTRC inhibition; format: biochemical; settings: 0, 1, 10, 100 μM
T2 sequence (Q99895 30-268): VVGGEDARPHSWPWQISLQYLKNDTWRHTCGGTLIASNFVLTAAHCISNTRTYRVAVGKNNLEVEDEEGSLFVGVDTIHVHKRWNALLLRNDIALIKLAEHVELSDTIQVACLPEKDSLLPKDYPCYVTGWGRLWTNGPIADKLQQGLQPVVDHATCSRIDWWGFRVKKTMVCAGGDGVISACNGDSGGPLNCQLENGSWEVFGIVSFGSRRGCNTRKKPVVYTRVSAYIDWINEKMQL

## CCCCCCCCCCCCCCCC[N+](C)(C)Cc1ccccc1 [Cetalkonium chloride]
SARS-CoV-2 3CL^pro [1]
  IC50: 3.5 ± 0.47 µM
  inhibition at 100 µM: > 90%

## CCCCCCCCCCCCCCCC[N+](C)(C)C [Cetrimonium bromide]
SARS-CoV-2 3CL^pro [1]
  IC50: 12.8 ± 0.63 µM
  inhibition of protease activity in primary screening: significantly inhibit

## C[N+](C)(C)CCCCCCCCCC[N+](C)(C)C [Decamethonium bromide]
SARS-CoV-2 3CL^pro [1]
  IC50: > 100 µM
SARS-CoV-2 3CL^pro [1]; 100 µM
  inhibition against SARS-CoV-2 3CLpro: no inhibitory activity

## CCCCCCCCCCCC[N+](C)(C)CCOc1ccccc1 [Domiphen bromide]
SARS-CoV-2 3CL^pro [1]
  IC50: 45.9 ± 16.5 µM
  inhibition at 100 µM: > 90%

## CCCCCCCCOc1ccccc1C(=O)Nc1ccc(C(=O)OCC[N+](C)(CC)CC)cc1 [Otilonium bromide]
SARS-CoV-2 3CL^pro [1]
  IC50: 27.7 ± 0.33 µM
  inhibition of protease activity in primary screening: significantly inhibit

## CCCCCCCCCCCCCCCC[N+](C)(C)CCN(Cc1ccc(OC)cc1)c1ncccn1 [Thonzonium bromide]
SARS-CoV-2 3CL^pro [2]; 1 mM GSH
  inhibition against SARS-CoV-2 3CLpro in the presence of GSH: potent inhibition
SARS-CoV-2 3CL^pro [2]; 4 mM DTT
  inhibition against SARS-CoV-2 3CLpro in the presence of DTT: potent inhibition
SARS-CoV-2 3CL^pro [3]
  type of inhibition: non-competitive inhibitor
[4]
  inhibitory activity towards DPP-IV: didn’t exhibit inhibitory activity; also recorded: did not show measurable activity; also recorded: does not inhibit
SARS-CoV-2 3CL^pro [1]
  inhibition of protease activity in primary screening: significantly inhibit
SARS-CoV-2 3CL^pro [5]
  KSV (Stern-Volmer quenching constant): 39600 L/mol
SARS-CoV-2 3CL^pro [5]; τ0 about 10^-8 s
  Kq (bimolecular quenching rate constant): 3.96e+12 M⁻¹ s⁻¹
HCoV-229E 3CL^pro
  IC50: 6.47 µM
SARS-CoV-2
  antiviral effect against SARS-CoV-2 in cells: effective against SARS-CoV-2
SARS-CoV-2 3CL^pro [6]; 50 μM Thonzonium bromide
  Antiparallel (%): 18.60%
  Parallel (%): 6.30%
  Random coil (%): 30.70%
  Total sum (%): 95.40%
  α-helix (%): 25.50%
  β-turn (%): 14.20%
SARS-CoV-2 3CL^pro [6]; 100 μM Thonzonium bromide
  Antiparallel (%): 22.00%
  Parallel (%): 6.20%
  Random coil (%): 32.20%
  Total sum (%): 96.10%
  α-helix (%): 20.20%
  β-turn (%): 15.50%
SARS-CoV-2 3CL^pro [6]; 200 μM Thonzonium bromide
  Antiparallel (%): 33.60%
  Parallel (%): 6.30%
  Random coil (%): 34.00%
  Total sum (%): 102.10%
  α-helix (%): 12.30%
  β-turn (%): 15.90%
[7]
  inhibitory activity towards CTRC: didn’t exhibit inhibitory activity; also recorded: did not show measurable activity; also recorded: does not inhibit
